Test results published in the M2OR odorant receptor database.

Columns and labels:
Conditions in all cases: stereoisomer not certain
UniProt Q8VF52 = molecular target: T1, UniProt Q8VF52
T1 sequence (whole entry): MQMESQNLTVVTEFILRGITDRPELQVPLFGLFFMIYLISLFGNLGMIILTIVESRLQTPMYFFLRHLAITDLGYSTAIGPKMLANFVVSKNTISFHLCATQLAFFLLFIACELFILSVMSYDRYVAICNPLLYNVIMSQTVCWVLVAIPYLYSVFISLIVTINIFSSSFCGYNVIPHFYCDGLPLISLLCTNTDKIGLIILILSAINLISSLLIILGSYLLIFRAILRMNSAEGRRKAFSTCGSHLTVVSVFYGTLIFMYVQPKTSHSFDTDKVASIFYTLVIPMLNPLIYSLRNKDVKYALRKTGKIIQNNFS
Method in brief: (§1)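 Whether a receptor–molecule pair is responsive (active) rests on the original authors' judgment that its measured signal was statistically different from baseline. Pairs without that judgment are non-responsive (inactive). Sources used varied assay methods, commonly transient luciferase assays in mammalian cell lines.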

UniProt Q8VFM8 = molecular target: T2, UniProt Q8VFM8
T2 sequence (whole entry): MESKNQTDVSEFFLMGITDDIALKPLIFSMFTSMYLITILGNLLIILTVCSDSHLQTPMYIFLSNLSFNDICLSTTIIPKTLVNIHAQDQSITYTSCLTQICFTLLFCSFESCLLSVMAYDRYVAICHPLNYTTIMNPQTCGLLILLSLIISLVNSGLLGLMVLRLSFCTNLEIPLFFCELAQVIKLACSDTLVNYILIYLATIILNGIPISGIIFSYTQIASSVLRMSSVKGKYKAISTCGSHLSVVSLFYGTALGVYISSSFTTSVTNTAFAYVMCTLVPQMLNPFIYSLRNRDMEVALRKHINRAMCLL
Method in brief: as §1

UniProt Q8VFP5 = molecular target: T3, UniProt Q8VFP5
T3 sequence (whole entry): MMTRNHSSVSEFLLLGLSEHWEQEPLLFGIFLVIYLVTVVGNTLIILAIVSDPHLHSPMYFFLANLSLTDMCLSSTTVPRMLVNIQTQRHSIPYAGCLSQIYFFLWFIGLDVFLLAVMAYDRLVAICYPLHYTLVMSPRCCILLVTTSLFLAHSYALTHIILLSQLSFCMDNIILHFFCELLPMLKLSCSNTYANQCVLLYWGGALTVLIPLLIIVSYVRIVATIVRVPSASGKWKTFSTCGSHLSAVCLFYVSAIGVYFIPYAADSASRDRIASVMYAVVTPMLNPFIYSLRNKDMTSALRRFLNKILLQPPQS
Method in brief: as §1

UniProt Q8VG01 = molecular target: T4, UniProt Q8VG01
T4 sequence (whole entry): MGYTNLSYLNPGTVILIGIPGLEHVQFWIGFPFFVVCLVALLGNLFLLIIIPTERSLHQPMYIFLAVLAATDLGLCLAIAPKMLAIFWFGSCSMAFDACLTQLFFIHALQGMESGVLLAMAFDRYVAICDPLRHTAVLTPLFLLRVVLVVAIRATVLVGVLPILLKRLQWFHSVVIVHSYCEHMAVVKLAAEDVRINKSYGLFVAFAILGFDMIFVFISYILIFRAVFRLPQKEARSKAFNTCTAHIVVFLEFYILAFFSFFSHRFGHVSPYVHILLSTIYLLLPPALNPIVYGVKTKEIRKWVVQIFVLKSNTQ
Method in brief: as §1

UniProt Q8VG27 = molecular target: T5, UniProt Q8VG27
T5 sequence (whole entry): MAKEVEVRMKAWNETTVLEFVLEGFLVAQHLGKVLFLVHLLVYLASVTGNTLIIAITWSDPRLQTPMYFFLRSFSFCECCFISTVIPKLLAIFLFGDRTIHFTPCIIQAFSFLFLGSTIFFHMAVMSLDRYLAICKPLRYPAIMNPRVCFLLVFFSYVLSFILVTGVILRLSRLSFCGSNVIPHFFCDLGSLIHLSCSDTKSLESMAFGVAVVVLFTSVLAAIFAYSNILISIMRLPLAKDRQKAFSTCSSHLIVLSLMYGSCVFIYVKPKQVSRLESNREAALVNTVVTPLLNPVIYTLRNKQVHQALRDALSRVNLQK
Method in brief: as §1

UniProt Q8VG53 = molecular target: T6, UniProt Q8VG53
T6 sequence (whole entry): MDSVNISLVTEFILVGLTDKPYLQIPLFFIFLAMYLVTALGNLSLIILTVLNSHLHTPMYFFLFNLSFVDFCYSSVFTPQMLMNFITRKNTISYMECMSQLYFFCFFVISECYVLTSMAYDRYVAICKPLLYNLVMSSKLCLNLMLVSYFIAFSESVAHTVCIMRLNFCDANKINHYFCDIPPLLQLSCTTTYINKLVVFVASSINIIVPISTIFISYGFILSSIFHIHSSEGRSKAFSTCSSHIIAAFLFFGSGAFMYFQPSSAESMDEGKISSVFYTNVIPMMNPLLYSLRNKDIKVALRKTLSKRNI
Method in brief: as §1

UniProt Q8VG64 = molecular target: T7, UniProt Q8VG64
T7 sequence (whole entry): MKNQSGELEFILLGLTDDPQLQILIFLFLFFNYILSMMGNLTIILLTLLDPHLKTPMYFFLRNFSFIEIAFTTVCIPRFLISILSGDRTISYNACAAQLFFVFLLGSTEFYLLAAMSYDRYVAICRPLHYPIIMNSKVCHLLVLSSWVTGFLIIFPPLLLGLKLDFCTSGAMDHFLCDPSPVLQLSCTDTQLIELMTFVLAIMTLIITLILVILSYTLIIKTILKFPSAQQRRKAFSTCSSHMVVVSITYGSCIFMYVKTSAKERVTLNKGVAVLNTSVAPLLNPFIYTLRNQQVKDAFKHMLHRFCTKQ
Method in brief: as §1

UniProt Q8VGB9 = molecular target: T8, UniProt Q8VGB9
T8 sequence (whole entry): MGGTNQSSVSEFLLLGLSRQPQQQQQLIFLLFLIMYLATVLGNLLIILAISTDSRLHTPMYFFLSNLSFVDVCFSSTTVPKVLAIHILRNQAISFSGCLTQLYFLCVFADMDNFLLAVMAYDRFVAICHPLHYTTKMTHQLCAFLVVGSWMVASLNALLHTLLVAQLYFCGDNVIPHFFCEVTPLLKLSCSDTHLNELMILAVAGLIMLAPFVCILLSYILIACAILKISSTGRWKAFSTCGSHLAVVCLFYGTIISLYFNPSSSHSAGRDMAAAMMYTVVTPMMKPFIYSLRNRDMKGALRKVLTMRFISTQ
Method in brief: as §1

UniProt Q8VGC6 = molecular target: T9, UniProt Q8VGC6
T9 sequence (whole entry): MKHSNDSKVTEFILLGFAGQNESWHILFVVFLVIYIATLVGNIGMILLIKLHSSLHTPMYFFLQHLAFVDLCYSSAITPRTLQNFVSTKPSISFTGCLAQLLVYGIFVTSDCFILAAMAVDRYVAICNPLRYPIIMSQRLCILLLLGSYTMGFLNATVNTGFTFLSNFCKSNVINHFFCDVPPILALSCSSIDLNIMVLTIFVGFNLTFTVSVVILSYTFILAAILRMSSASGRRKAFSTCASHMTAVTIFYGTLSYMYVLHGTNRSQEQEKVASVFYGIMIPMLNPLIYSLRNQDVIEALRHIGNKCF
Method in brief: as §1

UniProt Q8VGJ3 = molecular target: T10, UniProt Q8VGJ3
T10 sequence (whole entry): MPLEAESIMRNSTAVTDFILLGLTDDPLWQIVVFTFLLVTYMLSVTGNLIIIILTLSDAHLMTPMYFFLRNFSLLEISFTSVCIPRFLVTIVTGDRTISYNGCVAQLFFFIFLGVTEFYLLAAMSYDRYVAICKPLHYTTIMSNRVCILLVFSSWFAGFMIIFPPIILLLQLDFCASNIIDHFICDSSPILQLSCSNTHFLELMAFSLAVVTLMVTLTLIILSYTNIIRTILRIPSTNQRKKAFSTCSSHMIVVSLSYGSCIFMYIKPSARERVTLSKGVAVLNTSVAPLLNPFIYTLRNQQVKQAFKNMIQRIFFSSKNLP
Method in brief: as §1

Measured: odorant receptor agonist call;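 further: active if original authors judged signal statistically different from baseline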

CCCCC(Br)C(=O)O (stereo not given)
inactive: all assays above

O=Cc1ccccc1
active: UniProt Q8VGJ3
inactive: all other assays above

CC(C=O)Cc1ccc2c(c1)OCO2 (stereo not given)
active: UniProt Q8VGC6
inactive: all other assays above

Cc1ccc(OC(=O)Cc2ccccc2)cc1
inactive: all assays above

O=CC=Cc1ccccc1
inactive: all assays above
